ChEMBL document CHEMBL1136105, “1,7- and 2,7-naphthyridine derivatives as potent and highly specific PDE5 inhibitors” (Bioorg Med Chem Lett, 2003)

Assays:
[1] = biological target: cGMP-specific 3',5'-cyclic phosphodiesterase (Canis lupus familiaris, UniProt O77746); assay: Inhibitory activity against phosphodiesterase 5 (PDE5) isolated from canine lung
In short: (§1)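 Enzyme IC50 taken from a logarithmic concentration–inhibition curve of at least four points; each value is the mean of at least two duplicate experiments.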

Phosphodiesterase 6 = assay: Inhibitory activity against Phosphodiesterase 6 isolated from bovine retina; assay type: protein assay
Phosphodiesterase 1 = Phosphodiesterase 1 (Homo sapiens, UniProt P54750+Q01064+Q14123); assay: Inhibitory activity against phosphodiesterase-1 (PDE1) isolated from canine lung; assay type: protein assay, Canis lupus familiaris; settings: target entry is the homologue from another species; in short: as §1
[2] = biological target: T1, cGMP-dependent 3',5'-cyclic phosphodiesterase (Bos taurus, UniProt P14099); assay: Inhibitory activity against phosphodiesterase-2 (PDE2) isolated from bovine adrenal gland; assay type: tissue-based; in short: as §1
T1 sequence (P14099 whole entry): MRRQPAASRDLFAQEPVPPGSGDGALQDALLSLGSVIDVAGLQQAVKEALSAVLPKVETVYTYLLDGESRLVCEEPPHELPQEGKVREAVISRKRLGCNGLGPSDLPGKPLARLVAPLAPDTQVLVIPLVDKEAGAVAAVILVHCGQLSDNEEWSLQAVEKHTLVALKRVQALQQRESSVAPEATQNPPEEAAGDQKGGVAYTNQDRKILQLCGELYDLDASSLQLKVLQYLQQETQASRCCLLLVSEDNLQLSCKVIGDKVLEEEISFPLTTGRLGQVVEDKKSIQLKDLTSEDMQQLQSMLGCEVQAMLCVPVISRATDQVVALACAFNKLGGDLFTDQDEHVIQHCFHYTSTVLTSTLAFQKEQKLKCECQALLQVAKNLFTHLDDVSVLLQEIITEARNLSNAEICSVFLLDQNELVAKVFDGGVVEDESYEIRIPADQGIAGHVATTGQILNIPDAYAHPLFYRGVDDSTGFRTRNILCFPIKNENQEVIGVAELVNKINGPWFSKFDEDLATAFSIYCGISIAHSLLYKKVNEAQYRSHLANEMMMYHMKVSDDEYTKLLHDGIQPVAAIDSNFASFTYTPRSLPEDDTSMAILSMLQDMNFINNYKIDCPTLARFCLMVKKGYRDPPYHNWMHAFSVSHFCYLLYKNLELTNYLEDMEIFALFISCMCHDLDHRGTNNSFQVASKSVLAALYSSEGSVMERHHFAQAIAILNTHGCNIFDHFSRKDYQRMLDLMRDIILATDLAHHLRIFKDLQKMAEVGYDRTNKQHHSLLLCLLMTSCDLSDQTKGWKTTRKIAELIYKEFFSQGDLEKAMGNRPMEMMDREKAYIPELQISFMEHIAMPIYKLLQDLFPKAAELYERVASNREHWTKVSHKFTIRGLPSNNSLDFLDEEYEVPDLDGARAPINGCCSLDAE

Phosphodiesterase 3 = Phosphodiesterase 3 (Homo sapiens, UniProt Q14432+Q13370); assay: Inhibitory activity against phosphodiesterase-3 (PDE3) isolated from canine heart; assay type: protein assay, Canis lupus familiaris; settings: target entry is the homologue from another species; in short: as §1
Phosphodiesterase 4 = Phosphodiesterase 4 (Homo sapiens, UniProt P27815+Q08499+Q07343+Q08493); assay: Inhibitory activity against phosphodiesterase 4 (PDE4) isolated from canine lung; assay type: protein assay, Canis lupus familiaris; settings: target entry is the homologue from another species; in short: as §1
Oryctolagus cuniculus = species on record: Oryctolagus cuniculus; assay: Relaxant effect on rabbit corpus cavernosum; assay type: functional

SMILES | IC50 [1] [nM] | IC50 (Phosphodiesterase 6) [nM] | IC50 (Phosphodiesterase 1) [nM] | IC50 [2] [nM] | IC50 (Phosphodiesterase 3) [nM] | IC50 (Phosphodiesterase 4) [nM] | EC30 (Oryctolagus cuniculus) [nM]
COC(=O)c1c(-c2cc(OC)c(OC)c(OC)c2)c2ccc(NCc3ccccn3)nc2c(=O)n1Cc1ccnc(C)c1.Cl | 1.8 | 22 | 41000 | – | – | – | –
CCCc1nn(C)c2c(=O)[nH]c(-c3cc(S(=O)(=O)N4CCN(C)CC4)ccc3OCC)nc12 | – | – | – | 43000 | – | – | –
COC(=O)c1c(-c2cc(OC)c(OC)c(OC)c2)c2ccc(OCc3ccccn3)nc2c(=O)n1Cc1cccnc1.Cl | 2.3 | 38 | 12000 | – | – | – | –
COC(=O)c1c(-c2cc(OC)c(OC)c(OC)c2)c2ccc(OCCc3ccccn3)nc2c(=O)n1Cc1ccnc(C)c1 | 1.2 | – | – | – | – | – | –
COC(=O)c1c(-c2cc(OC)c(OC)c(OC)c2)c2ccc(OCc3ccccn3)nc2c(=O)n1Cc1ccccn1.Cl | 11 | 230 | 20000 | – | – | – | –
COC(=O)c1c(-c2cc(OC)c(OC)c(OC)c2)c2ccnc(NCCO)c2c(=O)n1Cc1ccnc(C)c1.Cl | 2.6 | 280 | 19000 | 78000 | 5300 | 450 | 14
COC(=O)c1c(-c2cc(OC)c(OC)c(OC)c2)c2ccc(OCc3ncccn3)nc2c(=O)n1Cc1ccnc(C)c1.Cl | 1.9 | 42 | > 100000 | 25000 | > 100000 | 19000 | 37
COC(=O)c1c(-c2cc(OC)c(OC)c(OC)c2)c2ccnc(N3CCN(C)CC3)c2c(=O)n1Cc1ccnc(C)c1 | 94 | 1400 | > 100000 | – | – | – | –
COC(=O)c1c(-c2cc(OC)c(OC)c(OC)c2)c2ccc(OCc3ccccn3)cc2c(=O)n1-c1ccc(N)cc1.O=S(=O)(O)O | – | 28 | 3000 | 9700 | – | – | 7.9

Second part, led by results:

IC50 [1] [nM] | IC50 (Phosphodiesterase 6) [nM] | IC50 (Phosphodiesterase 1) [nM] | IC50 [2] [nM] | IC50 (Phosphodiesterase 3) [nM] | IC50 (Phosphodiesterase 4) [nM] | SMILES | EC30 (Oryctolagus cuniculus) [nM]
0.52 | 72 | 20000 | > 100000 | > 100000 | 50000 | COC(=O)c1c(-c2cc(OC)c(OC)c(OC)c2)c2ccnc(OCCc3ccccn3)c2c(=O)n1Cc1ccnc(C)c1.Cl | 22
0.22 | 8.6 | 33000 | 40000 | > 100000 | 30000 | COC(=O)c1c(-c2cc(OC)c(OC)c(OC)c2)c2ccc(OCc3ccccn3)nc2c(=O)n1Cc1ccnc(C)c1.Cl | 53
0.23 | 56 | > 100000 | > 100000 | > 100000 | 67000 | COC(=O)c1c(-c2cc(OC)c(OC)c(OC)c2)c2ccnc(OCc3ncccn3)c2c(=O)n1Cc1ccnc(C)c1.Cl | 5
0.29 | 7.7 | 22000 | – | – | – | COC(=O)c1c(-c2cc(OC)c(OC)c(OC)c2)c2ccc(OCc3cnccn3)nc2c(=O)n1Cc1ccnc(C)c1.Cl | –
0.38 | 11 | 45000 | – | – | – | COC(=O)c1c(-c2cc(OC)c(OC)c(OC)c2)c2ccc(OCc3ccccn3)nc2c(=O)n1Cc1ccncc1.Cl | –
0.51 | 22 | 40000 | – | – | – | COC(=O)c1c(-c2cc(OC)c(OC)c(OC)c2)c2ccc(OCc3ccccn3)nc2c(=O)n1-c1ccc(N)cc1.Cl | –
0.31 | 4.4 | 25000 | – | – | – | COC(=O)c1c(-c2cc(OC)c(OC)c(OC)c2)c2ccnc(OCc3ccccn3)c2c(=O)n1Cc1ccnc(C)c1 | –
